Source: ChEMBL document CHEMBL2086340, “Synthesis and biological evaluation of 2-benzylamino-4(5)-(6-methylpyridin-2-yl)-5(4)-([1,2,4]triazolo[1,5-a]-pyridin-6-yl)thiazoles as transforming growth factor-β type 1 receptor kinase inhibitors” (Eur J Med Chem, 2012)

Columns and labels:
[1] = target: Mitogen-activated protein kinase 14 (Homo sapiens, UniProt Q16539); assay: Inhibition of human recombinant p38alpha expressed in Escherichia coli using ATF2 as a substrate by radioisotopic protein kinase assay
Chain of Mitogen-activated protein kinase 14 (Q16539 whole entry): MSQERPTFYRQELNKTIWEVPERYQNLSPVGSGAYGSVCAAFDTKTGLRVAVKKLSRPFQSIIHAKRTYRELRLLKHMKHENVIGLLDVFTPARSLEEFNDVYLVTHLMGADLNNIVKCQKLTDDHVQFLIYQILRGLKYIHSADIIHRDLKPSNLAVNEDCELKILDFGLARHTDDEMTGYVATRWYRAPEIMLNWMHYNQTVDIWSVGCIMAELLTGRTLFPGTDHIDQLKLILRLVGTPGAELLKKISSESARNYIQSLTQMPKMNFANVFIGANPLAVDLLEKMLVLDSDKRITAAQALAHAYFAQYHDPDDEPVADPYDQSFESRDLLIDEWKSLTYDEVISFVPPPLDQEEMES

Homo sapiens = organism: Homo sapiens; assay: Selectivity index, ratio of IC50 for human recombinant p38alpha to IC50 for human recombinant ALK5
Method in brief: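 Index is IC50(p38α)/IC50(ALK5), each from a radioisotopic ³³P protein kinase assay run by a contract lab. The p38α was untagged human recombinant protein expressed in E. coli and purified on Ni–NTH–agarose, with ATF2 as substrate. The ALK5 kinase domain was human recombinant GST-fusion protein from baculovirus-infected Sf9 cells, with casein as substrate.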

TGF-beta receptor type-1 = target: T1, TGF-beta receptor type-1 (Homo sapiens, UniProt P36897); assay: Inhibition of human recombinant GST-fused ALK5 expressed in Sf9 cells using casein as a substrate by radioisotopic protein kinase assay
T1 sequence (P36897 whole entry): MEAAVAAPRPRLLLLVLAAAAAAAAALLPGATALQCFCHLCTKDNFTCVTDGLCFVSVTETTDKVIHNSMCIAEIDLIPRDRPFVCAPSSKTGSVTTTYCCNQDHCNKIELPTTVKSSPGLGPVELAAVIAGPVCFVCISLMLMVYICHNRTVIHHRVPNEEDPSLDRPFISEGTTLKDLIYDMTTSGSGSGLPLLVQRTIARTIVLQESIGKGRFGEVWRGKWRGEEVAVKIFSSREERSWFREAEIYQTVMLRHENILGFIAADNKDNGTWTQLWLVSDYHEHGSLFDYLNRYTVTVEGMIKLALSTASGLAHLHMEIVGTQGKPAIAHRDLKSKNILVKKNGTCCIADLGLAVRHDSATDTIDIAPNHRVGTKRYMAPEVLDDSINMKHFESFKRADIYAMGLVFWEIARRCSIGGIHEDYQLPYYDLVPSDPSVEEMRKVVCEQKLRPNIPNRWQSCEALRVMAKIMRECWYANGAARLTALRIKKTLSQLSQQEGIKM

Structure (SMILES) | IC50 [1] | Ratio IC50 (Homo sapiens) | IC50 (TGF-beta receptor type-1)
COc1cccc(CNc2nc(-c3cccc(C)n3)c(-c3ccc4ncnn4c3)s2)c1 | > 10 µM | > 877 | 0.0114 µM
Cc1cccc(-c2sc(NCc3cccc(C#N)c3)nc2-c2ccc3ncnn3c2)n1 | > 10 µM | > 398 | 0.0251 µM
Cc1cccc(-c2nc(NCc3ccccc3OC(F)(F)F)sc2-c2ccc3ncnn3c2)n1 | > 10 µM | > 279 | 0.0359 µM
COc1cccc(CNc2nc(-c3cccc(C)n3)c(-c3ccc4ncnn4c3)s2)c1OC | > 10 µM | > 230 | 0.0435 µM
Cc1cccc(CNc2nc(-c3cccc(C)n3)c(-c3ccc4ncnn4c3)s2)c1 | 5.37 µM | 479 | 0.0112 µM
Cc1cccc(-c2nc(NCc3ccc(C#N)cc3)sc2-c2ccc3ncnn3c2)n1 | > 10 µM | > 325 | 0.0308 µM
Cc1cccc(-c2nc(NCc3ccc(C(N)=O)cc3)sc2-c2ccc3ncnn3c2)n1 | > 10 µM | > 389 | 0.0257 µM
Cc1cccc(-c2nc(NCc3cccc(C)c3C)sc2-c2ccc3ncnn3c2)n1 | > 10 µM | > 452 | 0.0221 µM
Cc1cccc(-c2nc(NCc3ccc(F)c(F)c3)sc2-c2ccc3ncnn3c2)n1 | 3.58 µM | 482 | 0.00743 µM
Cc1cccc(-c2nc(NCc3cccc(C(N)=O)c3)sc2-c2ccc3ncnn3c2)n1 | 6.19 µM | 455 | 0.0136 µM
Cc1cccc(-c2sc(NCc3ccccc3F)nc2-c2ccc3ncnn3c2)n1 | > 10 µM | > 472 | 0.0212 µM
Cc1cccc(-c2nc(NCc3ccccc3)sc2-c2ccc3ncnn3c2)n1 | 5.53 µM | 489 | 0.0113 µM
COc1ccc(CNc2nc(-c3cccc(C)n3)c(-c3ccc4ncnn4c3)s2)cc1 | > 10 µM | > 412 | 0.0243 µM
Cc1cccc(-c2nc(NCc3cccc(F)c3F)sc2-c2ccc3ncnn3c2)n1 | 7.2 µM | 245 | 0.0294 µM
Cc1cccc(-c2[nH]c(Cc3cccc(C(N)=O)c3)nc2-c2ccc3nccnc3c2)n1 |  | 28 | 
Cc1cccc(-c2nc(NCc3cccc(F)c3)sc2-c2ccc3ncnn3c2)n1 | 3.53 µM | 504 | 0.00701 µM
Cc1cccc(-c2nc(NCc3cc(Cl)cc(Cl)c3)sc2-c2ccc3ncnn3c2)n1 | > 10 µM | > 662 | 0.0151 µM
COc1cc(CNc2nc(-c3cccc(C)n3)c(-c3ccc4ncnn4c3)s2)cc(OC)c1 | 7.99 µM | 484 | 0.0165 µM

Structure (SMILES) | IC50 [1] | Ratio IC50 (Homo sapiens) | IC50 (TGF-beta receptor type-1)
Cc1cccc(-c2nc(NCc3ccccc3F)sc2-c2ccc3ncnn3c2)n1 | > 10 µM | > 962 | 0.0104 µM
Cc1cccc(-c2nc(NCc3cccc(Cl)c3)sc2-c2ccc3ncnn3c2)n1 | 3.28 µM | 322 | 0.0102 µM
Cc1cc(C)cc(CNc2nc(-c3cccc(C)n3)c(-c3ccc4ncnn4c3)s2)c1 | > 10 µM | > 455 | 0.022 µM
Cc1cccc(-c2nc(NCc3ccccc3Cl)sc2-c2ccc3ncnn3c2)n1 | 5.86 µM | 378 | 0.0155 µM
Cc1cccc(-c2nc(NCc3ccc(Cl)cc3)sc2-c2ccc3ncnn3c2)n1 | > 10 µM | > 633 | 0.0158 µM
COc1ccc(CNc2nc(-c3cccc(C)n3)c(-c3ccc4ncnn4c3)s2)cc1OC | > 10 µM | > 210 | 0.0477 µM
Cc1cccc(-c2nc(NCc3cccc(Cl)c3Cl)sc2-c2ccc3ncnn3c2)n1 | > 10 µM | > 292 | 0.0343 µM
Cc1cccc(-c2nc(NCc3ccccc3C)sc2-c2ccc3ncnn3c2)n1 | > 10 µM | > 592 | 0.0169 µM
Cc1cccc(-c2nc(NCc3cccc(OC(F)(F)F)c3)sc2-c2ccc3ncnn3c2)n1 | 7.39 µM | 383 | 0.0193 µM
Cc1cccc(-c2nc(NCc3ccc(Cl)c(Cl)c3)sc2-c2ccc3ncnn3c2)n1 | > 10 µM | > 457 | 0.0219 µM
Cc1cccc(-c2nc(NCc3ccc(F)cc3)sc2-c2ccc3ncnn3c2)n1 | 9.2 µM | 1070 | 0.00861 µM
Cc1cccc(-c2nc(NCc3cc(F)cc(F)c3)sc2-c2ccc3ncnn3c2)n1 | 3.82 µM | 428 | 0.00892 µM
Cc1cccc(-c2nc(NCc3ccc(OC(F)(F)F)cc3)sc2-c2ccc3ncnn3c2)n1 | > 10 µM | > 164 | 0.0609 µM
Cc1cccc(-c2nc(NCc3cccc(C#N)c3)sc2-c2ccc3ncnn3c2)n1 | 3.78 µM | 408 | 0.00926 µM
Cc1ccc(CNc2nc(-c3cccc(C)n3)c(-c3ccc4ncnn4c3)s2)cc1 | > 10 µM | > 1140 | 0.00875 µM
Cc1cccc(-c2sc(NCc3ccccc3)nc2-c2ccc3ncnn3c2)n1 | 8.82 µM | 360 | 0.0245 µM
Cc1cccc(-c2sc(NCc3cccc(C(N)=O)c3)nc2-c2ccc3ncnn3c2)n1 | > 10 µM | > 833 | 0.012 µM
